In ChEMBL document CHEMBL1770075, “Thermal solvent-free synthesis of novel pyrazolyl chalcones and pyrazolines as potential antimicrobial agents” (2011):
Values after ≈ are worked out from the molar mass of the structure shown.

How the values were obtained:
[1] = system: Trichophyton mentagrophytes; assay: Antifungal activity against Trichophyton mentagrophytes after 48 hrs; assay type: functional
Method in brief: (§1)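 Broth with two-fold serial dilutions of compound was inoculated with 1.6 × 10⁴–6 × 10⁴ c.f.u/ml and incubated at 35 °C. MIC is the lowest concentration that arrests growth. For MFC, 0.1 ml was spread on agar, colonies were counted after 48 h at 35 °C, and the endpoint was the lowest concentration killing 99.9%.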

[2] = system: Talaromyces marneffei; assay: Antifungal activity against Penicillium marneffei after 48 hrs; assay type: functional; method in brief: as §1
[3] = system: Candida albicans; assay: Antifungal activity against Candida albicans after 48 hrs by Halo zone test; assay type: functional
[4] = system: Aspergillus fumigatus; assay: Antifungal activity against Aspergillus fumigatus after 48 hrs; assay type: functional; method in brief: as §1
[5] = system: Candida albicans; assay: Antifungal activity against Candida albicans after 48 hrs; assay type: functional; method in brief: as §1
[6] = system: Aspergillus fumigatus; assay: Antifungal activity against Aspergillus fumigatus after 48 hrs by Halo zone test; assay type: functional
[7] = system: Talaromyces marneffei; assay: Antifungal activity against Penicillium marneffei after 48 hrs by Halo zone test; assay type: functional
[8] = system: Trichophyton mentagrophytes; assay: Antifungal activity against Trichophyton mentagrophytes after 48 hrs by Halo zone test; assay type: functional
[9] = system: Streptococcus pyogenes; assay: Antibacterial activity against clinical isolate of Streptococcus pyogenes after 24 hrs by broth dilution method; assay type: functional
[10] = system: Staphylococcus aureus; assay: Bactericidal activity against methicillin-resistant Staphylococcus aureus after 18 to 24 hrs by colony counting method; assay type: functional
Method in brief: (§2)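 Colonies were counted after 18–24 h at 35 °C. MBC is the lowest concentration that kills 99.9% of the inoculum.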

[11] = system: Escherichia coli; assay: Bactericidal activity against Escherichia coli ATCC 25922 after 18 to 24 hrs by colony counting method; assay type: functional; method in brief: as §2
[12] = system: Candida albicans; assay: Antifungal activity against Candida albicans after 48 hrs by agar diffusion method; assay type: functional
[13] = system: Talaromyces marneffei; assay: Antifungal activity against Penicillium marneffei after 48 hrs by agar diffusion method; assay type: functional
[14] = system: Klebsiella pneumoniae; assay: Antibacterial activity against clinical isolate of Klebsiella pneumoniae after 24 hrs by disk diffusion method; assay type: functional
[15] = system: Escherichia coli; assay: Antibacterial activity against Escherichia coli ATCC 25922 after 24 hrs by disk diffusion method; assay type: functional
[16] = system: Streptococcus pyogenes; assay: Bactericidal activity against clinical isolate of Streptococcus pyogenes after 18 to 24 hrs by colony counting method; assay type: functional
[17] = system: Klebsiella pneumoniae; assay: Bactericidal activity against clinical isolate of Klebsiella pneumoniae after 18 to 24 hrs by colony counting method; assay type: functional
[18] = system: Aspergillus fumigatus; assay: Antifungal activity against Aspergillus fumigatus after 48 hrs by agar diffusion method; assay type: functional
[19] = system: Escherichia coli; assay: Antibacterial activity against Escherichia coli ATCC 25922 after 24 hrs by broth dilution method; assay type: functional; conditions: ATCC 25922, 24 h
[20] = system: Pseudomonas aeruginosa; assay: Antibacterial activity against Pseudomonas aeruginosa ATCC 27853 after 24 hrs by broth dilution method; assay type: functional; conditions: ATCC 27853, 24 h
[21] = system: Trichophyton mentagrophytes; assay: Antifungal activity against Trichophyton mentagrophytes after 48 hrs by agar diffusion method; assay type: functional
[22] = system: Staphylococcus aureus; assay: Antibacterial activity against methicillin-resistant Staphylococcus aureus after 24 hrs by broth dilution method; assay type: functional
[23] = system: Pseudomonas aeruginosa; assay: Bactericidal activity against Pseudomonas aeruginosa ATCC 27853 after 18 to 24 hrs by colony counting method; assay type: functional; method in brief: as §2
[24] = system: Pseudomonas aeruginosa; assay: Antibacterial activity against Pseudomonas aeruginosa ATCC 27853 after 24 hrs by disk diffusion method; assay type: functional
[25] = system: Streptococcus pyogenes; assay: Antibacterial activity against clinical isolate of Streptococcus pyogenes after 24 hrs by disk diffusion method; assay type: functional
[26] = system: Klebsiella pneumoniae; assay: Antibacterial activity against clinical isolate of Klebsiella pneumoniae after 24 hrs by broth dilution method; assay type: functional
[27] = system: Staphylococcus aureus; assay: Antibacterial activity against methicillin-resistant Staphylococcus aureus after 24 hrs by disk diffusion method; assay type: functional
[28] = system: Streptococcus pyogenes; assay: Antibacterial activity against clinical isolate of Streptococcus pyogenes after 24 hrs at 30 ug by Halo zone test; conditions: read-out: DIZ
[29] = system: Pseudomonas aeruginosa; assay: microbe, parasite or virus in culture; conditions: ATCC 27853, 24 h, read-out: DIZ
[30] = system: Klebsiella pneumoniae; assay: Antibacterial activity against clinical isolate of Klebsiella pneumoniae at 30 ug after 24 hrs by Halo zone test; conditions: read-out: DIZ
[31] = system: Staphylococcus aureus; assay: Antibacterial activity against methicillin-resistant Staphylococcus aureus at 30 ug after 24 hrs by Halo zone test; conditions: read-out: DIZ

Row | SMILES | MFC [1] | MIC [1] | MFC [2] | MIC [2] | MFC [4] | MIC [4] | MFC [5] | MIC [5] | MIC [9] | MBC [10] | MBC [11] | diameter of the inhibition zone (DIZ) [12] | diameter of the inhibition zone (DIZ) [13] | diameter of the inhibition zone (DIZ) [14] | diameter of the inhibition zone (DIZ) [15] | MBC [16] | MBC [17] | diameter of the inhibition zone (DIZ) [18] | MIC [19] | MBC [23] | also measured
1 | OC(Cn1cncn1)(Cn1cncn1)c1ccc(F)cc1F [FLUCONAZOLE] | 12.5 µg/mL (≈ 40.8 µM) | 6.25 µg/mL (≈ 20.4 µM) | 12.5 µg/mL (≈ 40.8 µM) | 6.5 µg/mL (≈ 21.2 µM) | 12.5 µg/mL (≈ 40.8 µM) | 6.5 µg/mL (≈ 21.2 µM) | 12.5 µg/mL (≈ 40.8 µM) | 6.25 µg/mL (≈ 20.4 µM) | – | – | – | – | – | – | – | – | – | – | – | – | diameter of the inhibition zone (DIZ) [3]: 20 mm; diameter of the inhibition zone (DIZ) [6]: 20 mm; diameter of the inhibition zone (DIZ) [7]: 18 mm; diameter of the inhibition zone (DIZ) [8]: 19 mm
2 | Cc1nn(-c2ccccc2)c(Cl)c1/C=C/C(=O)C1C(=O)NC(=O)NC1=O | 25 µg/mL (≈ 67.1 µM) | 12.5 µg/mL (≈ 33.5 µM) | 25 µg/mL (≈ 67.1 µM) | 12.5 µg/mL (≈ 33.5 µM) | 25 µg/mL (≈ 67.1 µM) | 12.5 µg/mL (≈ 33.5 µM) | 25 µg/mL (≈ 67.1 µM) | 12.5 µg/mL (≈ 33.5 µM) | 12.5 µg/mL (≈ 33.5 µM) | 50 µg/mL (≈ 134 µM) | 50 µg/mL (≈ 134 µM) | 25.5 mm | 14.1 mm | 17.1 mm | 24.8 mm | 25 µg/mL (≈ 67.1 µM) | 25 µg/mL (≈ 67.1 µM) | 21.3 mm | 12.5 µg/mL (≈ 33.5 µM) | 25 µg/mL (≈ 67.1 µM) | MIC [20]: 12.5 µg/mL (≈ 33.5 µM); diameter of the inhibition zone (DIZ) [21]: 17.1 mm; MIC [22]: 12.5 µg/mL (≈ 33.5 µM); diameter of the inhibition zone (DIZ) [24]: 27.2 mm; diameter of the inhibition zone (DIZ) [25]: 22.2 mm; MIC [26]: 12.5 µg/mL (≈ 33.5 µM); diameter of the inhibition zone (DIZ) [27]: 20.2 mm
3 | O=C(O)c1cn(C2CC2)c2cc(N3CCNCC3)c(F)cc2c1=O [CIPROFLOXACIN] | – | – | – | – | – | – | – | – | – | 50 µg/mL (≈ 151 µM) | 50 µg/mL (≈ 151 µM) | – | – | – | – | – | – | – | – | 25 µg/mL (≈ 75.4 µM) | zone of inhibition at 30 µg/disc [28]: 24 mm; zone of inhibition at 30 µg/disc [29]: 32 mm; zone of inhibition at 30 µg/disc [30]: 18 mm; zone of inhibition at 30 µg/disc [31]: 25 mm
4 | Cc1nn(-c2ccccc2)c(Cl)c1C1CC(C2C(=O)NC(=S)NC2=O)=NN1 (stereo not given) | 100 µg/mL (≈ 248 µM) | 25 µg/mL (≈ 62.1 µM) | > 100 µg/mL | > 100 µg/mL | 100 µg/mL (≈ 248 µM) | 25 µg/mL (≈ 62.1 µM) | 100 µg/mL (≈ 248 µM) | 50 µg/mL (≈ 124 µM) | 50 µg/mL (≈ 124 µM) | > 100 µg/mL | 100 µg/mL (≈ 248 µM) | 20.2 mm | 13.1 mm | 14.4 mm | 19.1 mm | 100 µg/mL (≈ 248 µM) | > 100 µg/mL | 16.2 mm | 50 µg/mL (≈ 124 µM) | 100 µg/mL (≈ 248 µM) | MIC [20]: 50 µg/mL (≈ 124 µM); diameter of the inhibition zone (DIZ) [21]: 15.8 mm; MIC [22]: 100 µg/mL (≈ 248 µM); diameter of the inhibition zone (DIZ) [24]: 18.2 mm; diameter of the inhibition zone (DIZ) [25]: 15.2 mm; MIC [26]: 50 µg/mL (≈ 124 µM); diameter of the inhibition zone (DIZ) [27]: 14.2 mm
5 | Cc1nn(-c2ccccc2)c(Cl)c1C1CC(C2C(=O)NC(=O)NC2=O)=NN1 (stereo not given) | 100 µg/mL (≈ 259 µM) | 50 µg/mL (≈ 129 µM) | 100 µg/mL (≈ 259 µM) | 50 µg/mL (≈ 129 µM) | 100 µg/mL (≈ 259 µM) | 50 µg/mL (≈ 129 µM) | 100 µg/mL (≈ 259 µM) | 50 µg/mL (≈ 129 µM) | 50 µg/mL (≈ 129 µM) | > 100 µg/mL | > 100 µg/mL | 20.4 mm | 13.1 mm | 14.7 mm | 19.2 mm | 100 µg/mL (≈ 259 µM) | > 100 µg/mL | 16.8 mm | 50 µg/mL (≈ 129 µM) | 100 µg/mL (≈ 259 µM) | MIC [20]: 50 µg/mL (≈ 129 µM); diameter of the inhibition zone (DIZ) [21]: 16 mm; MIC [22]: 100 µg/mL (≈ 259 µM); diameter of the inhibition zone (DIZ) [24]: 20.1 mm; diameter of the inhibition zone (DIZ) [25]: 16.8 mm; MIC [26]: 50 µg/mL (≈ 129 µM); diameter of the inhibition zone (DIZ) [27]: 15.3 mm
